According to ChEMBL document CHEMBL2346503, “Synthesis and evaluation of novel (18)F-labeled spirocyclic piperidine derivatives as σ1 receptor ligands for positron emission tomography imaging” (J Med Chem, 2013):

What was measured:
[1] = Displacement of [3H]-1,3-di-o-tolylguanidine from rat liver sigma2 receptor by competitive binding assay
Method in brief: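 Rat liver homogenate as the σ2 source, with [3H]DTG as radioligand plus 10 μM dextrallorphan to mask σ1 sites, in a competition format. Ki values are mean ± SD of three experiments, each run in triplicate.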

Rattus norvegicus = species on record: Rattus norvegicus; test: Selectivity ratio of Ki for rat liver sigma2 receptor to rat brain sigma1 receptor
Method in brief: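 Competition binding used rat brain homogenates for σ1 with (+)-[³H]pentazocine. Rat liver homogenates were used for σ2 with [³H]DTG, in the presence of 10 μM dextrallorphan to mask σ1 sites. Ki values are means ± SD of three experiments, each in triplicate. Selectivity is Ki(σ2)/Ki(σ1).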

[2] = molecular target: Sigma non-opioid intracellular receptor 1 (Rattus norvegicus, UniProt Q9R0C9); test: Displacement of (+)-[3H]pentazocine from rat brain sigma1 receptor by competitive binding assay
Chain of Sigma non-opioid intracellular receptor 1 (Rattus norvegicus, UniProt Q9R0C9) (Q9R0C9 whole entry): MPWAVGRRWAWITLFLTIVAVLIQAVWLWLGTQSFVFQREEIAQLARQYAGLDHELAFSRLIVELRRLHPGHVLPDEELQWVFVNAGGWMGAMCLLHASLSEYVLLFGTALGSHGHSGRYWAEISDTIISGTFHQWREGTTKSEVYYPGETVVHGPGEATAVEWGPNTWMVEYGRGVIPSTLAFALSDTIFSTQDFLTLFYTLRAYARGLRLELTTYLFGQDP

[3] = molecular target: T1, Sigma non-opioid intracellular receptor 1 (Homo sapiens, UniProt Q99720); test: Binding affinity to human brain sigma1 receptor
T1 sequence (Q99720 whole entry): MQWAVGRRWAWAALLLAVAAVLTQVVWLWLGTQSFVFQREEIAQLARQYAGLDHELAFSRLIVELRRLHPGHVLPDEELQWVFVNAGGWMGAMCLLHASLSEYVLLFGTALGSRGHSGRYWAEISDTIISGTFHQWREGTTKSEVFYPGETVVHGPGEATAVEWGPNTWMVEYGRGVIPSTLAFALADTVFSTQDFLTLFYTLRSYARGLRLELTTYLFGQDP

Liver microsomes [4] = test: Metabolic stability in rat liver microsomes assessed as retention time by UPLC-MS analysis in presence of beta-NADP; assay type: ADME, Microsome
Method in brief: (§1)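 Rat liver microsomes (2 mg protein/mL) with 100 μM compound and an NADPH-generating system (2 mM β-NADPH, 20 mM glucose 6-phosphate, 2 U G6PDH, 12 mM MgCl₂) in 0.05 M Tris-HCl pH 7.4. Preincubated 3 min, then run 30 min at 37 °C and stopped with ice-cold methanol. Supernatant analysed by UPLC-ESI(+)-MS against compound-free blanks.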

Brain [5] = test: Biodistribution in mouse brain after 60 mins in presence of haloperidol relative to control; assay type: ADME, organism-based; settings: in vivo, 1 h
Method in brief: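 Male ICR mice (n = 5 per group) got saline (0.1 mL) or haloperidol (0.1 mL, 1.0 mg/kg) via tail vein 5 min before iv [18F]tracer (370 kBq, 0.1 mL, saline). Killed by decapitation at 60 min. Brain was weighed and gamma-counted with decay correction, giving %ID/g against diluted injectate. Control vs blocking compared by two-tailed independent Student's t test.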

[6] = Ratio of drug uptake from […] mouse brain to blood after 120 mins; assay type: ADME, tissue-based; settings: brain and blood
Method in brief: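 Male ICR mice (n = 5 per time point) received [18F]tracer (370 kBq, 0.1 mL saline) iv and were decapitated at 2, 30, 60 and 120 min. Brain and blood were weighed and gamma-counted, decay-corrected and expressed as %ID/g against diluted injectate. The brain/blood ratio was taken from these %ID/g values.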

Brain [7] = test: Biodistribution in mouse brain after 5 mins by PET imaging analysis; assay type: ADME, organism-based; settings: in vivo
[8] = molecular target: 3-beta-hydroxysteroid-Delta(8),Delta(7)-isomerase (Homo sapiens, UniProt Q15125); test: Binding affinity to EBP (unknown origin)
Chain of 3-beta-hydroxysteroid-Delta(8),Delta(7)-isomerase (Q15125 whole entry): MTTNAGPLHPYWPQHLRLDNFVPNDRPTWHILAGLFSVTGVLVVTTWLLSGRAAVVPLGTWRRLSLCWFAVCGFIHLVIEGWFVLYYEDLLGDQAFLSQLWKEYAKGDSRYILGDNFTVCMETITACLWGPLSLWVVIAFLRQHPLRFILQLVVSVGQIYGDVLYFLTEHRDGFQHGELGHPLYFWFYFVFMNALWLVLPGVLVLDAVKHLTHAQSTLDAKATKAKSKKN

[9] = molecular target: Vesicular acetylcholine transporter (Rattus norvegicus, UniProt Q62666); test: Displacement of (-)-[3H]-vesamicol from rat VAChT transfected in rat PC12 cells after 120 mins by competitive binding assay; assay type: cell-based, PC-12
Chain of Vesicular acetylcholine transporter (Q62666 whole entry): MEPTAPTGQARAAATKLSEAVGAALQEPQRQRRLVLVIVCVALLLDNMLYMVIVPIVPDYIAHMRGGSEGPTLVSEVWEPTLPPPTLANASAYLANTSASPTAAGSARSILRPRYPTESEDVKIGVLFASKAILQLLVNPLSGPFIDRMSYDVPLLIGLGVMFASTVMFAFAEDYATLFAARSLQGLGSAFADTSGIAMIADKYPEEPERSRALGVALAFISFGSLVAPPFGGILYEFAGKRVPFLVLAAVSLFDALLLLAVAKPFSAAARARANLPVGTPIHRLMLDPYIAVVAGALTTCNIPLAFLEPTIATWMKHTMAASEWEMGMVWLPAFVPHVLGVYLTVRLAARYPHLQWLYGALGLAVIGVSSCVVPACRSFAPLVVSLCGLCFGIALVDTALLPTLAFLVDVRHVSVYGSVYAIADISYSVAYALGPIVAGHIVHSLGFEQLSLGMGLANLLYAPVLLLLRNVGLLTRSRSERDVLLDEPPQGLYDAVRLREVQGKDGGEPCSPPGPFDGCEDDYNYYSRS
Method in brief: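 Membrane homogenates from PC12 cells stably expressing rat VAChT, with 1 nM (−)-[3H]vesamicol, test ligand at 10⁻¹¹–10⁻⁵ M, in 50 mM Tris-HCl pH 7.4, 120 min at room temperature. Nonspecific binding was defined with 10 μM (−)-vesamicol. Ki from Cheng–Prusoff; mean of two experiments, each in triplicate.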

Liver microsomes [10] = test: Metabolic stability in rat liver microsomes assessed as retention time at 100 uM by UPLC-MS analysis in presence of beta-NADPH; assay type: ADME, Microsome; method in brief: as §1
Homo sapiens = species on record: Homo sapiens; test: Selectivity ratio of Ki for human sigma2 receptor to human sigma1 receptor
Brain [11] = test: Biodistribution in iv dosed CD1 mouse brain after 15 mins by PET imaging analysis; assay type: ADME, organism-based; settings: in vivo, 0.25 h
[12] = Lipophilicity, log D of the compound at pH 7.4; assay type: physicochemical; settings: buffer
Method in brief: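 Shake flask: radiotracer (370 kBq) in 3 mL 1-octanol plus 3 mL 0.05 M sodium phosphate buffer pH 7.4, vortexed 3 min at room temperature, then centrifuged. Both phases were gamma-counted and log D = log(cpm/mL octanol ÷ cpm/mL buffer). The octanol layer was repartitioned until values were consistent. Triplicate, repeated three times.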

[13] = Metabolic stability in ICR mouse liver at 18.5 MBq, iv after 30 mins by HPLC analysis; assay type: ADME, organism-based; settings: read-out: Stability
Method in brief: (§2)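 Male ICR mice given radiotracer iv (18.5 MBq, 0.2 mL), killed at 30 min. Brain and liver were homogenized in ice-cold PBS (0.01 M, pH 7.4) and extracted with ice-cold MeCN. Supernatants were filtered, concentrated and analysed by radio-HPLC on a C18 column, acetonitrile/water with 0.1% TFA (45:55), 1 mL/min.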

Brain [14] = test: Metabolic stability in ICR mouse brain at 18.5 MBq, iv after 30 mins by HPLC analysis; assay type: ADME, organism-based; settings: in vivo, 0.5 h; method in brief: as §2
Liver = test: Metabolic stability in ICR mouse liver assessed as retention time at 18.5 MBq, iv by HPLC analysis; assay type: ADME, organism-based; settings: in vivo; method in brief: as §2
[15] = molecular target: T1, Sigma non-opioid intracellular receptor 1; test: Binding affinity to sigma1 receptor (unknown origin)
Method in brief: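 Radioligand competition binding on rat brain homogenates using (+)-[³H]pentazocine as the competing radioligand. Ki values are means ± SD of three experiments, each performed in triplicate.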

[16] = Binding affinity to sigma2 receptor (unknown origin); design: species or system Homo sapiens
Brain [17] = test: Biodistribution in iv dosed CD1 mouse brain after 30 mins in presence of haloperidol relative to control; assay type: ADME, organism-based; settings: in vivo, 0.5 h
[18] = Ratio of drug uptake from mouse brain to blood after 30 mins; assay type: ADME, tissue-based; settings: brain and blood
Method in brief: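 Male ICR mice (n = 5 per time point) received an intravenous saline solution of the radiotracer (370 kBq, 0.1 mL). They were decapitated at 2, 30, 60 and 120 min. Brain, blood and other organs were weighed and γ-counted against diluted injectate aliquots, decay-corrected, and expressed as %ID/g of wet tissue (mean, SD). The brain/blood ratio is given at each time.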

| Ki [1] [nM] | Ratio Ki (Rattus norvegicus) | Ki [2] [nM] | Compound | further results |
| --- | --- | --- | --- | --- |
| 860 | 16 | 52.9 | FCCOCCOc1ccc(CN2CCC3(CC2)OCc2ccccc23)cc1 | – |
| 592 | 16 | 37.5 | FCCOCCOCCOc1ccc(CN2CCC3(CC2)OCc2ccccc23)cc1 | – |
| 276 | 162 | 1.7 | COc1ccc(CN2CCC3(CC2)OCc2ccccc23)cc1 | – |
| 327 | 142 | 2.3 | FCCOc1ccc(CN2CCC3(CC2)OCc2ccccc23)cn1 | – |

The next lines start with the molecule.

| Compound | Ki [1] [nM] | Ratio Ki (Rattus norvegicus) | Ki [2] [nM] | further results |
| --- | --- | --- | --- | --- |
| Fc1ccc(CN2CCC3(CC2)OCc2ccccc23)cc1 | 106 | 182 | 0.58 | – |
| N#Cc1ccc(OCC2CCN(CCC[18F])CC2)cc1 | – | – | – | Ki [3]: 4.3 nM |
| Oc1ccc(CN2CCC3(CC2)OCc2ccccc23)cc1 | – | – | – | Retention_time (Liver microsomes [4]): 1.74 min |
| OCc1ccccc1C1(O)CCN(Cc2ccc(OCCF)cc2)CC1 | – | – | – | Retention_time (Liver microsomes [4]): 1.42 min |
| [18F]CCC1OC2(CCN(Cc3ccccc3)CC2)c2ccccc21 (centres undefined) | – | – | – | Drug uptake (Brain [5]): 62%; Kp at 2 h [6]: 18.8; Drug uptake (Brain [7]): 3.88 % ID/g |
| O=C(CCCN1CCC(O)(c2ccc(Cl)cc2)CC1)c1ccc(F)cc1 [HALOPERIDOL] | 20.7 | – | – | – |
| COc1ccc(CCN2CCN(CCCc3ccccc3)CC2)cc1OC [[11C]SA4503] | – | – | – | Ki [8]: 1.72 nM |
| FCCOc1ccc(CN2CCC3(CC2)OCc2ccccc23)cc1 | 277 | 350 | 0.79 | Ki [9]: 631 nM; Retention_time (Liver microsomes [10]): 1.82 min |
| N#Cc1ccc(OCC2CCN(C/C=C/I)CC2)cc1 | – | – | – | Ratio Ki (Homo sapiens; tested as the 123I-labelled form): 58 |
| [125I]c1ccc(CN2CCC3(CC2)OCc2ccccc23)cc1 | – | – | – | Drug uptake (Brain [11]): 5.28 % ID/g; logD [12]: 3.06 |
| N#Cc1ccc(OCC2CCN(C/C=C/[123I])CC2)cc1 | – | – | – | Ki [3]: 0.67 nM |
| OCc1ccccc1C1(O)CCN(Cc2ccc(OCC[18F])cc2)CC1 | – | – | – | remaining at 0.5 h [13]: 26.9%; Stability (Brain [14]): Unstable; Retention_time (Liver): 4.68 min |
| Ic1ccc(CN2CCC3(CC2)OCc2ccccc23)cc1 | 340 | 123 | 2.75 | Ki [15]: 2.75 nM; Ki [16]: 340 nM |
| COc1cc(CCN2CCN(CCCc3ccccc3)CC2)ccc1O[11CH3] | – | – | – | Drug uptake (Brain [17]): 60%; Kp at 0.5 h [18]: 11.6; Drug uptake (Brain [7]): 3.61 % ID/g |
| N#Cc1ccc(OCC2CCN(CCCF)CC2)cc1 | – | – | – | Ratio Ki (Homo sapiens; tested as the 18F-labelled form): 33 |
